Measured values taken from ChEMBL document CHEMBL1125911, “Synthesis and biological activity of new HMG-CoA reductase inhibitors. 3. Lactones of 6-phenoxy-3,5-dihydroxyhexanoic acids” (J Med Chem, 1991).
Blank lines part the entries; values can stand above or below the molecule they belong to.

Columns and labels:
[1] = target: T1, 3-hydroxy-3-methylglutaryl-coenzyme A reductase (Rattus norvegicus, UniProt P51639); experiment: In vitro inhibition of HMG-CoA reductase in solubilized rat liver.
T1 sequence (P51639 whole entry): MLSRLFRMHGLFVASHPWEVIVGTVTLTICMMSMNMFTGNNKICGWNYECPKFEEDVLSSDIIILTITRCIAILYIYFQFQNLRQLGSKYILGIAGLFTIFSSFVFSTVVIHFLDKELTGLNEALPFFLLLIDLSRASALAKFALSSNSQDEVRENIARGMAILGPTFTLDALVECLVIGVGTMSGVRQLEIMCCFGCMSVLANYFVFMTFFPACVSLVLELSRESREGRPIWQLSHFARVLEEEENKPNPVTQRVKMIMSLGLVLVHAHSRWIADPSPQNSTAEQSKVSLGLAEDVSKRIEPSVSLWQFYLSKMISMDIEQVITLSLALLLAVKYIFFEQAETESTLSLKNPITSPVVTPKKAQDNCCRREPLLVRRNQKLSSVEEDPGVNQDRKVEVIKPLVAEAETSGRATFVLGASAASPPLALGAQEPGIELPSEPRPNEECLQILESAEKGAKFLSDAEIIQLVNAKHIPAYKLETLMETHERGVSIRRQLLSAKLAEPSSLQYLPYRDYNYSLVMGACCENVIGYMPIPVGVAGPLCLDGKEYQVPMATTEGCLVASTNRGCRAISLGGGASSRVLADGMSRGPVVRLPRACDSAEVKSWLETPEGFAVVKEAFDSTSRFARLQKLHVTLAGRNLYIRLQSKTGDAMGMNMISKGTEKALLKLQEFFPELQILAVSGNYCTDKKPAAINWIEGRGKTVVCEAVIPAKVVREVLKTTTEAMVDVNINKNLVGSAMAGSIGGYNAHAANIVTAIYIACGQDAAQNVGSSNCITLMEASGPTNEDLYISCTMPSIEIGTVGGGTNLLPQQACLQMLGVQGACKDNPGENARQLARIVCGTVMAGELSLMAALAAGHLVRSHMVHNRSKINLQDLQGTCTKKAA

Oryctolagus cuniculus [2] = experiment: Tested in vivo for hypocholesterolemic activity by measuring its ability to decrease serum total cholesterol, after oral administration of 75 mg/kg body wt. per day in normolipidemic NZW rabbits; type: functional
Summary of the method: (§1)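 NZW rabbits (n = 5 or 6) dosed orally daily for 10 days. Serum total cholesterol reported as % change versus control. For 20 mg/kg, that dose was given on days 11-20 after 10 mg/kg, with the value read on day 20. Error given as SEM.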

Oryctolagus cuniculus [3] = experiment: Tested in vivo for hypocholesterolemic activity by measuring its ability to decrease serum total cholesterol, after oral administration of 75 mg/kg body wt. per day in normolipidemic NZW rabbits; Not significantly active; type: functional, organism-based; set-up: dose 75 mg/kg, route oral
[4] = target: T2, 3-hydroxy-3-methylglutaryl-coenzyme A reductase (Homo sapiens, UniProt P04035); experiment: Inhibition of the incorporation of sodium [14C]acetate into cholesterol in HEP G2 cells.; type: functional, cell-based, HepG2
T2 sequence (P04035 whole entry): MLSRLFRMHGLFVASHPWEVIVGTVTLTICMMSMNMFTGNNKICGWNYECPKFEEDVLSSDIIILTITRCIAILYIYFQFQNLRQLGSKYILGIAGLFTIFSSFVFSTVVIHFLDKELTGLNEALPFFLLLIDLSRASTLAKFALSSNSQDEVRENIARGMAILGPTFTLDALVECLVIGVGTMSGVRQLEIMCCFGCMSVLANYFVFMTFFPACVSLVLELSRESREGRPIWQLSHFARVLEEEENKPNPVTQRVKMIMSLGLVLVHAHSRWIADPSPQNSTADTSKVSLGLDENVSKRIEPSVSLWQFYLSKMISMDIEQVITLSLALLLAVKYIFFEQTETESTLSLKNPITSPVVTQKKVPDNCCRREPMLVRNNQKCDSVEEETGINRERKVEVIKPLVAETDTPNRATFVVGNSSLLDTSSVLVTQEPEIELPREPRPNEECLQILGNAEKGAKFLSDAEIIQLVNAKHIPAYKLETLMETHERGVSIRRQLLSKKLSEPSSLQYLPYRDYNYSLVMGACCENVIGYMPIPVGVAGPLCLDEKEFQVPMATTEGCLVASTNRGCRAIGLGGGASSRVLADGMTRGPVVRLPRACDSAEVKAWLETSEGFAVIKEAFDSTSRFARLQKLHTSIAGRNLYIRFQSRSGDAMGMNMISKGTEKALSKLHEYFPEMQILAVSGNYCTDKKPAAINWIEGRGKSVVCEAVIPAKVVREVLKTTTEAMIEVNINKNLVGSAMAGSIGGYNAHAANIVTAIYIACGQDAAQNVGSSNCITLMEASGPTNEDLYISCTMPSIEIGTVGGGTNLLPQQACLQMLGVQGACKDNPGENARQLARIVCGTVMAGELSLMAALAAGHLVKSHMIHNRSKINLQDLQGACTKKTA

[5] = target: T3, 3-hydroxy-3-methylglutaryl-coenzyme A reductase (Rattus norvegicus) (UniProt P51639); experiment: (§2) Inhibition of HMG-CoA reductase compared to mevinolin.
T3 sequence (whole entry): T1 sequence (P51639 whole entry)
Summary of the method: (§3)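 Solubilized, partially purified rat liver HMG-CoA reductase. IC50 from four or five inhibitor concentrations. Relative potency compared IC50 with mevinolin (set to 100), corrected for molecular weight.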

[6] = target: T4, 3-hydroxy-3-methylglutaryl-coenzyme A reductase (Homo sapiens) (UniProt P04035); experiment: as §2; type: functional; summary of the method: as §3
T4 sequence (whole entry): T2 sequence (P04035 whole entry)

Rattus norvegicus [7] = experiment: Compound was tested for effect on liver weight after oral administration of 100 mg/kg in male rats.; type: functional
Summary of the method: (§4)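 Male HOE:WISKf (SPF 71) rats, initial body weight over 180 g, n = 10 per group, dosed once daily in the morning by gavage in polyethylene glycol 400 for 7 days; controls received vehicle. Fasted after last dose, bled retroorbitally 24 h later under mild ether. Liver and body weight recorded. Pooled group serum was ultracentrifuged into VLDL (<1.006), LDL (1.006-1.04) and HDL (1.04-1.21). Values are % change versus control.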

Rattus norvegicus [8] = experiment: Compound was tested for effect on body weight after oral administration of 100 mg/kg in male rats.; type: functional; summary of the method: as §4
Rattus norvegicus [9] = experiment: Compound was tested for effect on serum VLDL after oral administration of 100 mg/kg in male rats; type: functional; summary of the method: as §4
Rattus norvegicus [10] = experiment: Compound was tested for effect on serum HDL after oral administration of 100 mg/kg in male rats; type: functional; summary of the method: as §4
Rattus norvegicus [11] = species: Rattus norvegicus; experiment: Compound was tested for inhibition of microsomal lipid peroxidation and the potency relative to terbufucine was determined; type: functional
Summary of the method: (§5)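 Rat liver microsomes in 50 mM Tris-HCl pH 7.4 with 100 mM KCl and 6.0 mM MgCl2, final protein 0.4 mg/mL. Peroxidation was started with ADP (2 mM)/FeCl3 (10 μM) plus an NADPH-regenerating system. Incubation 30 min at 37 °C with shaking. Thiobarbituric acid reactive substances were read at 535 nm.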

Rattus norvegicus [12] = experiment: Compound was tested for effect on serum LDL after oral administration of 100 mg/kg in male rats; type: functional; summary of the method: as §4
Rattus norvegicus [13] = species: Rattus norvegicus; experiment: In vitro inhibition of microsomal lipid peroxidation at 10e-5 M concentration; type: functional; summary of the method: as §5
Canis familiaris [14] = experiment: Tested in vivo for hypocholesterolemic activity by measuring its ability to decrease serum LDL-cholesterol, after oral administration of 10 mg/kg per day for 14 days in male Beagle dogs.; type: functional, Canis lupus familiaris
Summary of the method: (§6)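 Male beagle dogs (n = 4) given neat compound in gelatine capsules daily at 3:00 p.m.; controls received empty capsules. After an overnight fast, venous blood was drawn at 8:00 a.m. Serum lipoproteins were separated by ultracentrifugation (densities 1.006/1.063/1.21). LDL-cholesterol reported as % change versus control.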

Canis familiaris [15] = experiment: Tested in vivo for hypocholesterolemic activity by measuring its ability to decrease serum LDL-cholesterol, after oral administration of 25 mg/kg per day for 14 days in male Beagle dogs.; type: functional, Canis lupus familiaris; summary of the method: as §6
Oryctolagus cuniculus [16] = experiment: Tested in vivo for hypocholesterolemic activity by measuring its ability to decrease serum total cholesterol, after oral administration of 20 mg/kg body wt. per day in normolipidemic NZW rabbits; type: functional; summary of the method: as §1
Oryctolagus cuniculus [17] = experiment: Tested in vivo for hypocholesterolemic activity by measuring its ability to decrease serum total cholesterol, after oral administration of 10 mg/kg body wt. per day in normolipidemic NZW rabbits; type: functional; summary of the method: as §1
Oryctolagus cuniculus [18] = experiment: Tested in vivo for hypocholesterolemic activity by measuring its ability to decrease serum total cholesterol, after oral administration of 75 mg/kg body wt. per day in normolipidemic NZW rabbits; Very potent; type: functional, organism-based; set-up: dose 75 mg/kg, route oral
Canis familiaris [19] = experiment: Tested in vivo for hypocholesterolemic activity by measuring its ability to decrease serum LDL-cholesterol, after oral administration of 30 mg/kg per day for 21 days in male Beagle dogs.; type: functional, Canis lupus familiaris; summary of the method: as §6
Rattus norvegicus [20] = experiment: In vivo inhibition of hepatic cholesterol de novo synthesis in rat after oral administration of 5 mg/kg dose; type: functional
Rattus norvegicus [21] = species: Rattus norvegicus; experiment: Potency relative to mevinolin was determined with respect to IC50. […]; type: functional
Canis familiaris [22] = experiment: Tested in vivo for hypocholesterolemic activity by measuring its ability to decrease serum LDL-cholesterol, after oral administration of 30 mg/kg per day for 14 days in male Beagle dogs.; type: functional, Canis lupus familiaris; summary of the method: as §6
Canis familiaris [23] = experiment: Tested in vivo for hypocholesterolemic activity by measuring its ability to decrease serum LDL-cholesterol, after oral administration of 5 mg/kg per day for 14 days in male Beagle dogs.; type: functional, Canis lupus familiaris; summary of the method: as §6
Sus scrofa [24] = species: Sus scrofa; experiment: In vitro inhibition of Cu2+ catalyzed LDL oxidation at 10e-5 M conc.; type: functional
Summary of the method: (§7)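 Porcine plasma LDL isolated by sequential ultracentrifugation (density 1.019-1.063 g/mL), dialysed against PBS pH 7.4, then diluted to 0.1 mg/mL protein. Preincubated 1 h at 37 °C under N2 with compound in ethanol. Oxidised with 5 μM Cu2+ for 2 h at 37 °C in air. Fluorescence read at ex 365/em 430 nm.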

Sus scrofa [25] = species: Sus scrofa; experiment: Compound was tested for inhibition of Cu2+ catalyzed LDL oxidation and the potency relative to terbufucine was determined; type: functional; summary of the method: as §7
Rattus norvegicus [26] = species: Rattus norvegicus; experiment: In vitro inhibition of microsomal lipid peroxidation; type: functional; summary of the method: as §5
Canis familiaris [27] = experiment: Tested in vivo for hypocholesterolemic activity by measuring its ability to decrease serum LDL-cholesterol, after oral administration of 10 mg/kg per day for 19 days in male Beagle dogs.
[28] = target: T1, 3-hydroxy-3-methylglutaryl-coenzyme A reductase; experiment: In vitro inhibition of solubilized HMG-CoA reductase in rat liver.
Oryctolagus cuniculus [29] = experiment: Tested in vivo for hypocholesterolemic activity by measuring its ability to decrease serum total cholesterol, after oral administration of 75 mg/kg body wt. per day in normolipidemic NZW rabbits; More potent than compound 73; type: functional, organism-based; set-up: dose 75 mg/kg, route oral

IC50 [1]: 50 nM
Structure (SMILES): O=C([O-])C[C@H](O)CC(O)COc1c(Cl)cc(Cl)cc1C(c1ccc(F)cc1)c1ccc(F)cc1.[Na+] (stereo in doubt; 11b)
Change (Oryctolagus cuniculus [2]): -25%

IC50 (Oryctolagus cuniculus [3]): Not Active
IC50 [4]: > 500 nM
Relative potency [5]: 2
IC50 [1]: 400 nM
Relative potency [6]: < 10
Structure (SMILES): CC(C)c1cc(C(C)(C)C)cc(-c2ccc(F)cc2)c1OCC(O)C[C@@H](O)CC(=O)[O-].[Na+] (stereo partly drawn)

IC50 [4]: > 1000 nM
Relative potency [5]: 37
IC50 [1]: 10 nM
Relative potency [6]: < 5
Structure (SMILES): CC(C)c1cc(SC(C)(C)Sc2cc(-c3ccc(F)cc3)c(OC[C@H](O)C[C@@H](O)CC(=O)[O-])c(C(C)C)c2)cc(-c2ccc(F)cc2)c1OC[C@H](O)C[C@@H](O)CC(=O)[O-].[Na+].[Na+]
Change (Rattus norvegicus [7]): -1%
Change (Rattus norvegicus [8]): 5%
Change (Rattus norvegicus [9]): -23%
Change (Rattus norvegicus [10]): 9%
Relative potency (Rattus norvegicus [11]): < 0.1
Change (Rattus norvegicus [12]): -52%
inhibition (Rattus norvegicus [13]): < 10%

Structure (SMILES): CC(C)c1cc(-c2ccc(F)cc2)c(OCC(O)C[C@@H](O)CC(=O)[O-])c(C(C)C)c1.[Na+] (stereo partly drawn)
Change (Canis familiaris [14]): -10%
Change (Canis familiaris [15]): -21%
IC50 [4]: 30 nM
Change (Oryctolagus cuniculus [16]): -37%
Change (Oryctolagus cuniculus [17]): -32%
Relative potency [5]: 300
IC50 [1]: 2.7 nM
Relative potency [6]: 150
IC50 (Oryctolagus cuniculus [18]): Very potent

Structure (SMILES): CC(C)c1cc(-c2ccc(F)cc2)cc(-c2ccc(F)cc2)c1OCC1C[C@@H](O)CC(=O)O1 (stereo partly drawn)
Change (Oryctolagus cuniculus [16]): -34%
Change (Oryctolagus cuniculus [17]): -28%
Change (Canis familiaris [19]): 3%
Cholesterol (Rattus norvegicus [20]): 84.5%
Relative potency (Rattus norvegicus [21]): 18

IC50 (Rattus norvegicus [26]): > 10000 nM
Structure (SMILES): CC(C)c1cc(Sc2ccc(F)cc2)cc(-c2ccc(F)cc2)c1OCC1C[C@@H](O)CC(=O)O1 (stereo partly drawn)
Change (Canis familiaris [22]): -21%
Change (Canis familiaris [23]): -9%
inhibition at 10 µM (Sus scrofa [24]): 23%
Relative potency (Sus scrofa [25]): <0.1

Structure (SMILES): CC[C@H](C)C(=O)O[C@H]1C[C@@H](C)C=C2C=C[C@H](C)[C@H](CC[C@@H]3C[C@@H](O)CC(=O)O3)[C@H]21 [LOVASTATIN]
Change (Oryctolagus cuniculus [16]): -27%
Change (Oryctolagus cuniculus [17]): -25%
Cholesterol (Rattus norvegicus [20]): 14%
Change (Canis familiaris [27]): -20%

IC50 [28]: 1 nM
IC50 (Oryctolagus cuniculus [29]): More potent than compound 73
Structure (SMILES): CC(C)c1nc(C(C)(C)C)cc(-c2ccc(F)cc2)c1/C=C/[C@@H](O)C[C@@H](O)CC(=O)[O-].[Na+]
